Experimental data reported in ChEMBL document CHEMBL1132437, “Synthesis and antimicrobial activity of 4H-4-oxoquinolizine derivatives: consequences of structural modification at the C-8 position” (1999).
Values after ≈ are worked out from the molar mass of the structure shown.

Columns and labels:
[1] = system: Escherichia coli; assay: In vivo efficacy against Escherichia coli JUHL in mouse protection test after subcutaneous administration; format: functional; conditions: Escherichia coli, sc; read-out: ED50
Outline: (§1)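 Mouse protection model: mice infected intravenously with 100-fold LD50 of the organism. Compound given by subcutaneous injection or oral gavage at 1 and 5 h after infection, over a dose range. Deaths tracked for 7 days post-inoculation. ED50 is the dose giving 50% survival of treated mice over the trial.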

[2] = system: Staphylococcus aureus; assay: In vitro antibacterial activity against gram-positive Staphylococcus aureus NCTC 10649M; format: functional; conditions: Staphylococcus aureus, NCTC 10649; read-out: MIC
Outline: (§2)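 Agar dilution MIC determination following the National Committee for Clinical Laboratory Standards recommendations.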

[3] = system: Mus musculus; assay: In vivo efficacy against Streptococcus pneumoniae ATCC 6303 in mouse protection test after administration by oral gavage; format: functional; outline: as §1
[4] = system: Staphylococcus aureus; assay: In vivo efficacy against Staphylococcus aureus NCTC 10649M in mouse; format: functional; conditions: Staphylococcus aureus; read-out: ED50; outline: as §1
[5] = system: Pseudomonas aeruginosa; assay: In vitro antibacterial activity against Gram-negative Pseudomonas aeruginosa 5007; format: functional; conditions: Pseudomonas aeruginosa; read-out: MIC; outline: as §2
[6] = system: Streptococcus pyogenes; assay: In vitro antibacterial activity against gram positive Streptococcus pyogenes 930; format: functional; conditions: Streptococcus pyogenes; read-out: MIC; outline: as §2
[7] = system: Staphylococcus aureus; assay: In vivo efficacy against Staphylococcus aureus NCTC 10649M in mouse protection test after p.o. administration.; format: functional; conditions: Staphylococcus aureus, po; read-out: ED50; outline: as §1
[8] = system: Staphylococcus aureus; assay: In vitro antibacterial activity against gram-positive Staphylococcus aureus 1775; format: functional; conditions: Staphylococcus aureus; read-out: MIC; outline: as §2
[9] = system: Pseudomonas aeruginosa; assay: In vitro antibacterial activity against gram negative P. aeruginosa DPHP 5263; format: functional; conditions: Pseudomonas aeruginosa, DPHP 5263; read-out: MIC; outline: as §2
[10] = system: Pseudomonas aeruginosa; assay: In vivo efficacy against Pseudomonas aeruginosa 5007 in mouse protection test after subcutaneous administration; format: functional; conditions: Pseudomonas aeruginosa, sc; read-out: ED50; outline: as §1
[11] = system: Enterococcus faecium; assay: In vitro antibacterial activity against gram-positive Enterococcus faecium ATCC 8043; format: functional; conditions: Enterococcus faecium, ATCC 8043; read-out: MIC; outline: as §2
[12] = system: Escherichia coli; assay: In vitro antibacterial activity against gram negative Escherichia coli KNK 437; format: functional; conditions: Escherichia coli; read-out: MIC; outline: as §2
[13] = system: Escherichia coli; assay: In vivo efficacy against Escherichia coli JUHL in mouse protection test after p.o. administration.; format: functional; conditions: Escherichia coli, po; read-out: ED50; outline: as §1
[14] = system: Burkholderia cepacia; assay: In vitro antibacterial activity against gram negative Pseudomonas cepacia 2961; format: functional; conditions: Burkholderia cepacia; read-out: MIC; outline: as §2
[15] = system: Pseudomonas aeruginosa; assay: (§3) In vivo efficacy against Pseudomonas aeruginosa 5007 in mouse protection test after administration by oral gavage; format: functional; conditions: Pseudomonas aeruginosa, po; read-out: ED50; outline: as §1
[16] = system: Streptococcus pneumoniae; assay: In vivo efficacy against Streptococcus pneumoniae ATCC 6303 in mouse protection test after s.c. administration.; format: functional; conditions: Streptococcus pneumoniae, sc; read-out: ED50; outline: as §1
[17] = system: Escherichia coli; assay: In vitro antibacterial activity against Escherichia coli KNK 437 a ciprofloxacin less sensitive strain; format: functional; outline: as §2
[18] = system: Mus musculus; assay: In vivo efficacy against Escherichia coli JUHL in mouse protection test after administration by oral gavage.; format: functional; outline: as §1
[19] = system: Pseudomonas aeruginosa; assay: Not Plasmodium species; format: functional
[20] = system: Mus musculus; assay: as §3; format: functional; outline: as §1
[21] = system: Mus musculus; assay: IIn vivo efficacy against Escherichia coli JUHL in mouse protection test after administration by oral gavage; format: functional; outline: as §1
[22] = system: Mus musculus; assay: In vivo efficacy against Pseudomonas aeruginosa 5007 in mouse protection test […]; format: functional; outline: as §1
[23] = system: Mus musculus; assay: In vivo efficacy against Staphylococcus aureus NCTC 10649M in mouse protection test

| SMILES | MIC [2] [µg/mL] | MIC [5] [µg/mL] | MIC [6] [µg/mL] | MIC [8] [µg/mL] | MIC [9] [µg/mL] | MIC [11] [µg/mL] | MIC [12] [µg/mL] | MIC [14] [µg/mL] | ED50 [1] [mg/kg] | ED50 [3] [mg/kg] | ED50 [4] [mg/kg] | ED50 [7] [mg/kg] | ED50 [10] [mg/kg] | ED50 [13] [mg/kg] | ED50 [15] [mg/kg] | ED50 [16] [mg/kg] | ED50 [23] [mg/kg] | other results |
| --- | --- | --- | --- | --- | --- | --- | --- | --- | --- | --- | --- | --- | --- | --- | --- | --- | --- | --- |
| Cc1c(N2C[C@H](C3CC3)[C@@H](N)C2)c(F)cn2c(=O)c(C(=O)O)cc(C3CC3)c12 | 0.02 (≈ 0.0519 µM) | 0.39 (≈ 1.01 µM) | 0.1 (≈ 0.259 µM) | 0.78 (≈ 2.02 µM) | 12.5 (≈ 32.4 µM) | 0.1 (≈ 0.259 µM) | 0.2 (≈ 0.519 µM) | 1.56 (≈ 4.05 µM) | 1.2 | > 50 | 3 | 11.2 | > 32 | > 10 | > 50 | > 8 | – | – |
| Cc1c(N2C[C@H]3CNC[C@H]3C2)c(F)cn2c(=O)c(C(=O)O)cc(C3CC3)c12 | 0.05 (≈ 0.135 µM) | 0.2 (≈ 0.538 µM) | 0.1 (≈ 0.269 µM) | 6.2 (≈ 16.7 µM) | 6.2 (≈ 16.7 µM) | 0.1 (≈ 0.269 µM) | – | 3.1 (≈ 8.35 µM) | 0.7 | 25.2 | 1.2 | 12.5 | 6.4 | – | 58.7 | 1.3 | – | MIC [17]: 0.2 µg/mL (≈ 0.538 µM); ED50 [18]: 5 mg/kg |
| Cc1c(N2CC[C@@H]3NCCC[C@@H]32)c(F)cn2c(=O)c(C(=O)O)cc(C3CC3)c12 | 0.2 (≈ 0.519 µM) | 3.1 (≈ 8.04 µM) | 1.56 (≈ 4.05 µM) | 12.5 (≈ 32.4 µM) | 100 (≈ 259 µM) | 3.1 (≈ 8.04 µM) | 0.78 (≈ 2.02 µM) | 25 (≈ 64.9 µM) | 4.4 | – | 7 | 23.9 | > 32 | – | – | – | – | ED50 [21]: > 10 mg/kg; ED50 [22]: > 50 mg/kg |
| Cc1c(N2CC[C@@H](NCCF)C2)c(F)cn2c(=O)c(C(=O)O)cc(C3CC3)c12 | 0.02 (≈ 0.0511 µM) | 1.56 (≈ 3.99 µM) | 0.05 (≈ 0.128 µM) | 0.39 (≈ 0.996 µM) | 25 (≈ 63.9 µM) | 0.1 (≈ 0.255 µM) | 1.56 (≈ 3.99 µM) | 1.56 (≈ 3.99 µM) | 4.4 | 30.7 | – | 9.6 | > 32 | 34.1 | > 50 | 8 | 2.1 | – |
| Cc1c(N2CCC2)c(F)cn2c(=O)c(C(=O)O)cc(C3CC3)c12 | 0.2 (≈ 0.632 µM) | – | 0.78 (≈ 2.47 µM) | 3.1 (≈ 9.8 µM) | > 10 | 0.78 (≈ 2.47 µM) | 3.1 (≈ 9.8 µM) | 3.1 (≈ 9.8 µM) | – | – | – | – | – | – | – | – | – | MIC [19]: 3.1 µg/mL (≈ 9.8 µM) |

Continued by falling MIC [2], values first:

| MIC [2] [µg/mL] | MIC [5] [µg/mL] | MIC [6] [µg/mL] | MIC [8] [µg/mL] | MIC [9] [µg/mL] | MIC [11] [µg/mL] | MIC [12] [µg/mL] | MIC [14] [µg/mL] | SMILES | ED50 [1] [mg/kg] | ED50 [3] [mg/kg] | ED50 [4] [mg/kg] | ED50 [7] [mg/kg] | ED50 [10] [mg/kg] | ED50 [13] [mg/kg] | ED50 [15] [mg/kg] | ED50 [16] [mg/kg] | ED50 [23] [mg/kg] | other results |
| --- | --- | --- | --- | --- | --- | --- | --- | --- | --- | --- | --- | --- | --- | --- | --- | --- | --- | --- |
| 0.1 (≈ 0.258 µM) | 1.56 (≈ 4.03 µM) | 0.2 (≈ 0.516 µM) | 1.56 (≈ 4.03 µM) | 12.5 (≈ 32.3 µM) | 0.39 (≈ 1.01 µM) | 0.2 (≈ 0.516 µM) | 3.1 (≈ 8 µM) | CCCN[C@H]1CCN(c2c(F)cn3c(=O)c(C(=O)O)cc(C4CC4)c3c2C)C1 | 1.1 | – | 4.3 | 25.4 | > 8 | > 10 | – | – | – | ED50 [20]: > 50 mg/kg |
| 0.02 (≈ 0.0605 µM) | – | 0.2 (≈ 0.605 µM) | 0.78 (≈ 2.36 µM) | > 100 | 0.2 (≈ 0.605 µM) | 0.39 (≈ 1.18 µM) | 0.78 (≈ 2.36 µM) | Cc1c(N2CCCC2)c(F)cn2c(=O)c(C(=O)O)cc(C3CC3)c12 | > 50 | – | > 12 | – | – | – | – | – | – | MIC [19]: 0.78 µg/mL (≈ 2.36 µM) |
| 0.02 (≈ 0.0538 µM) | 0.39 (≈ 1.05 µM) | 0.05 (≈ 0.135 µM) | 1.56 (≈ 4.2 µM) | 6.2 (≈ 16.7 µM) | 0.05 (≈ 0.135 µM) | 0.2 (≈ 0.538 µM) | 3.1 (≈ 8.35 µM) | Cc1c(N2CC[C@@H]3[C@H](N)[C@@H]3C2)c(F)cn2c(=O)c(C(=O)O)cc(C3CC3)c12 | 0.9 | – | – | 4.1 | – | 5 | – | – | 1.2 | – |
| 0.01 (≈ 0.025 µM) | 0.39 (≈ 0.976 µM) | 0.05 (≈ 0.125 µM) | 1.56 (≈ 3.91 µM) | 25 (≈ 62.6 µM) | 0.05 (≈ 0.125 µM) | 0.2 (≈ 0.501 µM) | 3.1 (≈ 7.76 µM) | Cc1c(N2CCCC(NC3CC3)C2)c(F)cn2c(=O)c(C(=O)O)cc(C3CC3)c12 (configuration not stated) | 2.8 | 2.5 | – | 2.1 | > 32 | 8 | > 50 | 1 | 0.4 | – |
